Broadly, the IC50 is the concentration that gives 50% inhibition. Usually inhibition stands for the drop in the measured response relative to a control, in per cent.

We go through eleven compounds from ChEMBL document CHEMBL4049440, “First Dual Inhibitors of Steroid Sulfatase (STS) and 17β-Hydroxysteroid Dehydrogenase Type 1 (17β-HSD1): Designed Multiple Ligands as Novel Potential Therapeutics for Estrogen-Dependent Diseases” (J Med Chem, 2017).

For data set [1], the target named is T1, 17-beta-hydroxysteroid dehydrogenase type 1 (Homo sapiens, UniProt P14061).
T1 sequence (P14061 whole entry): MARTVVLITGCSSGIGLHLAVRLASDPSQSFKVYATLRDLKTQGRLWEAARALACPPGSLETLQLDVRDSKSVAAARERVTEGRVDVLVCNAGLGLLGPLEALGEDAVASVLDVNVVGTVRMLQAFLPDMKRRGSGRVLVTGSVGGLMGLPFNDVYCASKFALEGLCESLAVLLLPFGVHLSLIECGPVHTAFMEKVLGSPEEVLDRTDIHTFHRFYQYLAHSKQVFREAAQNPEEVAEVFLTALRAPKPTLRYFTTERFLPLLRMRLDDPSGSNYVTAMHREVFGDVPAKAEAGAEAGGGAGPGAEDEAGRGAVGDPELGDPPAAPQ
Description: Inhibition of human placental cytosolic 17beta-HSD1 using [3H]-E1/E1 substrate and NADH after 10 mins by HPLC based radio-detection method. In short, it runs like this:
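Cell-free assay with the cytosolic fraction of human placenta as the 17β-HSD1 source and radiolabeled E1 as substrate, with test compound present.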

In data set [2] the target is T2, Steryl-sulfatase (Homo sapiens) (UniProt P08842).
T2 sequence (whole entry): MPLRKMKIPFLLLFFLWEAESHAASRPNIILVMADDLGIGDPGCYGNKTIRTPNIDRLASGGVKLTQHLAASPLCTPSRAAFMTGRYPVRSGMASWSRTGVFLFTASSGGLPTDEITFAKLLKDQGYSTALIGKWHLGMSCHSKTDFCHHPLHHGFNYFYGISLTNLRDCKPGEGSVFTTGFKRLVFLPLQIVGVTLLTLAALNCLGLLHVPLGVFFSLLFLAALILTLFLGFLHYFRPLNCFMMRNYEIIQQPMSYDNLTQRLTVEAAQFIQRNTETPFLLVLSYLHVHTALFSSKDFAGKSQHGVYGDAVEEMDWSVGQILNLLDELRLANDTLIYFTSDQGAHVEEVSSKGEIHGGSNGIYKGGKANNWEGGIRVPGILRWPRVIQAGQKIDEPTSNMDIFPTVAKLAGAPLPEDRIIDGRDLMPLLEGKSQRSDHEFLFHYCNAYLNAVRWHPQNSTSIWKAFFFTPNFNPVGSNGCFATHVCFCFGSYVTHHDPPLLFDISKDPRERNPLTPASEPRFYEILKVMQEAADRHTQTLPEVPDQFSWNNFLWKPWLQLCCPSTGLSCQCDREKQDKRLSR
The data set is described as follows: Inhibition of human placental microsomal STS assessed as formation of E1 at 1 uM preincubated for 30 mins followed by addition of E1S as substrate measured after 20 mins by ELISA. In short, it runs like this: (§1)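 Human placental STS incubated with estrone sulfate (E1S) as substrate in the presence of inhibitor; estrone (E1) formed was quantified by ELISA.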

A short description of data set [3]: Stability of the compound in Tris-HCl buffer at pH 7.2 after 30 mins. In kind it is physicochemical. The following applies: pH 7.2, 0.5 h. The gist of the method: (§2)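 Compound incubated in 20 mM Tris-HCl buffer, pH 7.2, at 37 °C for 30 min. Remaining parent compound was measured, with sulfamate cleavage to the phenolic OH product monitored.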
A short description of data set [4]: Selectivity factor, ratio of IC50 for human placental microsomal 17beta-HSD2 cells to IC50 for human placental cytosolic 17beta-HSD1.
In data set [5] the target is T3, 17-beta-hydroxysteroid dehydrogenase type 2 (Homo sapiens, UniProt P37059).
T3 sequence (P37059 whole entry): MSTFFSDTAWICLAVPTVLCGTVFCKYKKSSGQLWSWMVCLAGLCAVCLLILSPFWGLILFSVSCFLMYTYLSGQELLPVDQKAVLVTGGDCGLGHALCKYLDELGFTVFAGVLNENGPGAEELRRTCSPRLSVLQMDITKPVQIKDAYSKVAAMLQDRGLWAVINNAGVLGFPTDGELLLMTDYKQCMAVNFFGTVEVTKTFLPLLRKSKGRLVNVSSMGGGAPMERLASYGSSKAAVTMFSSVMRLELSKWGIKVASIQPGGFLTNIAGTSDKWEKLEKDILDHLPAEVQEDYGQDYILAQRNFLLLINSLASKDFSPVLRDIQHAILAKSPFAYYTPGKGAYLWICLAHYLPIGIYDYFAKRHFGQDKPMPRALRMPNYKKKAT
Description: Inhibition of human placental microsomal 17beta-HSD2 using [3H]-E2/E2 substrate and NAD+ after 20 mins by HPLC based radio-detection method.

The target in data set [6] is T4, Steryl-sulfatase (Homo sapiens, UniProt P08842).
T4 sequence (P08842 whole entry): T2 sequence (whole entry)
The data set is described as follows: Inhibition of human placental microsomal STS assessed as formation of E1 preincubated for 30 mins followed by addition of E1S as substrate measured after 20 mins by ELISA. The gist of the method: as §1
On the technique in general: An ELISA detects its analyte on a solid surface through an enzyme-linked reagent.

The target in data set [7] is T4, Steryl-sulfatase. Description: Inhibition of STS in human T47D cells preincubated for 1 hr followed by addition of [3H]-E1S/E1S as substrate measured after 24 hrs by HPLC based radio-detection method. In kind it is cell-based.
In data set [8] the target is T1, 17-beta-hydroxysteroid dehydrogenase type 1. The data set is described as follows: Inhibition of 17beta-HSD1 in human T47D cells preincubated for 1 hr followed by addition of [3H]-E1/E1 as substrate measured after 30 mins by HPLC based radio-detection method. The class given is cell-based.
Data set [9] has as its target T4, Steryl-sulfatase. Description: Irreversible inhibition of STS in human T47D cells preincubated for 2 hrs followed by compound washout and addition of [3H]-E1S/E1S as substrate measured after 24 hrs by HPLC based radio-detection method. The class given is cell-based.
For another data set, the system named is T47D. Description: Antiproliferative activity against E1S/E1-stimulated human T47D cells assessed as reduction in cell viability measured after 7 days after MTT assay. The class given is functional, cell-based. In general terms: Formazan colour is commonly taken as a measure of viable cells.
The nature of data set [10]: Drug degradation in Tris-HCl buffer assessed as formation of metabolite containing phenolic OH-group by measuring remaining parent compound levels at pH 7.2 after 30 mins. The gist of the method:
as §2

As to `NS(=O)(=O)Oc1ccc(-c2ccc(C(=O)c3c(F)ccc(O)c3F)s2)cc1`, the IC50 in data set [1] was found to be 3.4 nM; in data set [5], 28 nM. The inhibition in data set [2] was less than 10%. Besides, the Stability entry in [3] is given as “Stable”. Moreover, the “Ratio IC50” value in [4] turned out to be 8.2.

For `NS(=O)(=O)Oc1ccc(-c2ccc(C(=O)c3c(F)ccc(O)c3F)s2)c(Cl)c1`, the IC50 at Steryl-sulfatase [6] stood at 19.4 nM; in [1] it was 10.2 nM; on Steryl-sulfatase [7] it was 3.4 nM; in [8], 60.9 nM; against Steryl-sulfatase [9], 3.9 nM; in [5], 19.1 nM. Moreover, the Activity result in the data set on T47D is “Dose-dependent effect”. Also, the Stability result in data set [3] is “Stable”. Moreover, the “Ratio IC50” value in [4] is given as 1.9.

On to `NS(=O)(=O)Oc1ccccc1-c1ccc(C(=O)c2c(F)ccc(O)c2F)s1`, for which the IC50 in data set [1] is 22.5 nM; in [5], 4.1 nM. Also, the inhibition in [2] is less than 10%. In data set [3], the Stability result is on record as “Stable”. Also, in data set [4], the “Ratio IC50” value is given as 0.2.

Take `NS(=O)(=O)Oc1cccc(-c2ccc(C(=O)c3c(F)ccc(O)c3F)s2)c1`: the IC50 was 2.2 nM in data set [1] and 31.3 nM in data set [5]. The inhibition in data set [2] was less than 10%. The Stability result in [3] was “Stable”. Moreover, the “Ratio IC50” value in data set [4] amounted to 14.2.

With `NS(=O)(=O)Oc1ccc(-c2ccc(C(=O)c3c(F)ccc(O)c3F)s2)c(F)c1Cl`, the IC50 was determined as 244 nM at Steryl-sulfatase [6], 1.4 nM in data set [1] and 18.4 nM in data set [5]. In addition, in [10], the Stability worked out at 22%. For the same compound, the “Ratio IC50” value in data set [4] is recorded as 13.2.

As to `NS(=O)(=O)Oc1ccc(-c2ccc(C(=O)c3c(F)ccc(O)c3F)s2)c(F)c1`, the IC50 was 19.5 nM on Steryl-sulfatase [6]; 12.2 nM in [1]; 2.1 nM on Steryl-sulfatase [7]; 42.1 nM in data set [8]; 3.1 nM against Steryl-sulfatase [9]; 22.2 nM in [5]. Also, the Activity entry in the data set with T47D is “Dose-dependent effect”. In addition, the Stability result in data set [3] was “Stable”. Further, in data set [4], the “Ratio IC50” value was determined as 1.8.

`Cc1cc(OS(N)(=O)=O)ccc1-c1ccc(C(=O)c2c(F)ccc(O)c2F)s1`: the results for the IC50 (on Steryl-sulfatase [6]; in [1]; in [5]) were 35 nM, 43.5 nM and 40 nM, respectively. In data set [3], the Stability entry is reported as “Stable”. Besides, in data set [4], the “Ratio IC50” value was 0.9.

With `NS(=O)(=O)Oc1ccc(-c2ccc(C(=O)c3c(F)ccc(O)c3F)s2)c(F)c1F`, the IC50 worked out at 105 nM on Steryl-sulfatase [6], 2.7 nM in [1] and 23.2 nM in data set [5]. Besides, the Stability in data set [10] was 28%. Besides, the “Ratio IC50” value in data set [4] came to 8.6.

Consider `Cc1cc(-c2ccc(C(=O)c3c(F)ccc(O)c3F)s2)ccc1OS(N)(=O)=O`, for which the concentration for half-maximal inhibition (IC50) came out at 221 nM on Steryl-sulfatase [6], 32.4 nM in data set [1] and 31.2 nM in data set [5]. Moreover, the Stability result in data set [3] is “Stable”. In addition, the “Ratio IC50” value in data set [4] worked out at 1.

For the compound `NS(=O)(=O)Oc1ccc(-c2ccc(C(=O)c3c(F)ccc(O)c3F)s2)cc1F`, the IC50 at Steryl-sulfatase [6] was determined as 81.8 nM; in data set [1], 2.5 nM; on Steryl-sulfatase [7], 5.1 nM; in data set [8], 20 nM; at Steryl-sulfatase [9], 5.7 nM; in [5], 13.7 nM. Besides, the Activity result in the data set with T47D was “Dose-dependent effect”. Further, the Stability result in [3] is recorded as “Stable”. The “Ratio IC50” value in data set [4] was determined as 5.5.

Consider `NS(=O)(=O)Oc1cccc(-c2ccc(C(=O)c3c(F)ccc(O)c3F)s2)c1F`, for which the IC50 on Steryl-sulfatase [6] is 123 nM; in data set [1], 7.1 nM; in data set [5], 17.4 nM. In addition, the Stability result in [3] is given as “Stable”. The “Ratio IC50” value in [4] is 2.5.
